This note sets out measurements from PMC10262665 (Science (New York, N.Y.), 2023).

One assay concerns the target GAPDH (Homo sapiens, UniProt P04406). Kind of assay: MIDAS protein-metabolite interaction screen. It counts as binding. The conditions noted are these: significant PMI Q < 0.01.
Another assay concerns the target T1, PGAM2 (Homo sapiens, UniProt P15259).
T1 sequence (P15259 1-253): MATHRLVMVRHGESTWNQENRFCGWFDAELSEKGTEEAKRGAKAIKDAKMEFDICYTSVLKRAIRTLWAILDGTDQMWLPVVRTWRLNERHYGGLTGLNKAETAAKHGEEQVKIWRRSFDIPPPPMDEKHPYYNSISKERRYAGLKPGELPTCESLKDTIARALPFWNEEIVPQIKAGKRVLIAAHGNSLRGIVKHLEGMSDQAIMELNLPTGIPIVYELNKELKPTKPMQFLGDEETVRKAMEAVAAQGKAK
Kind of assay: MIDAS protein-metabolite interaction screen. The assay is classed as binding. The conditions noted are these: significant PMI Q < 0.01. In a few lines:
(§1)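 Purified protein is separated from a defined metabolite library by a semipermeable dialysis membrane that passes metabolites but not protein, then incubated to relative equilibrium. Protein is denatured and removed. Metabolites in both chambers are quantified by flow injection analysis–MS, with methods optimized for each pool. The between-chamber fold change is normalized and corrected for nonspecific interactions.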

Another assay concerns the target PGAM1 (Homo sapiens, UniProt P18669). Kind of assay: MIDAS protein-metabolite interaction screen. The assay is classed as binding. The conditions noted are these: significant PMI Q < 0.01. In a few lines: as §1
The target of another assay is ENO2 (Homo sapiens, UniProt P09104). The assay is described as follows: Differential scanning fluorimetry. The assay is classed as binding. The conditions noted are these: DSF, ENO2.
Another assay addresses ENO1 (Homo sapiens, UniProt P06733). The assay is described as follows: Differential scanning fluorimetry. The assay is classed as binding. The conditions noted are these: DSF, ENO1. For orientation: In DSF a fluorescence change marks the thermal transition of the protein.
Assay [1] has as its target T2, LDHA (Homo sapiens, UniProt P00338). Kind of assay: LDH enzyme activity assay. It counts as biochemical. The conditions noted are these: for IC50: LDHA enzyme activity, acyl-CoAs; for inhibition of LDHA enzyme activity: in vitro. In a few lines: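 LDH isoform activity measured in vitro with test metabolites (adenosine nucleotides, CoA and acyl-CoAs) over a concentration range. IC50 is derived from the inhibition curves. Mode of inhibition is assessed against NAD and lactate.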

Assay [2] concerns H9c2 rat cardiomyoblasts. Kind of assay: 13C-glucose metabolic tracing into lactate. The conditions noted are these: for labeling of lactate from 13C-glucose: BSA-conjugated palmitate vs BSA. The assay is classed as cell-based.
Assay [3] relates to H9c2 rat cardiomyoblasts. Kind of assay: 13C-lactate metabolic tracing into pyruvate. The assay is classed as cell-based.
The next assay concerns the target LDHB (Homo sapiens, UniProt P07195). Kind of assay: MIDAS protein-metabolite interaction screen. The conditions noted are these: significant PMI Q < 0.01. The assay is classed as binding. In a few lines:
as §1

Assay [4] has as its target T2, LDHA. Kind of assay: MIDAS protein-metabolite interaction screen. The conditions noted are these: significant PMI Q < 0.01. The assay is classed as binding. In a few lines:
as §1

A further assay has as its target T3, Sestrin2 (Homo sapiens, UniProt P58004).
T3 sequence (P58004 1-480): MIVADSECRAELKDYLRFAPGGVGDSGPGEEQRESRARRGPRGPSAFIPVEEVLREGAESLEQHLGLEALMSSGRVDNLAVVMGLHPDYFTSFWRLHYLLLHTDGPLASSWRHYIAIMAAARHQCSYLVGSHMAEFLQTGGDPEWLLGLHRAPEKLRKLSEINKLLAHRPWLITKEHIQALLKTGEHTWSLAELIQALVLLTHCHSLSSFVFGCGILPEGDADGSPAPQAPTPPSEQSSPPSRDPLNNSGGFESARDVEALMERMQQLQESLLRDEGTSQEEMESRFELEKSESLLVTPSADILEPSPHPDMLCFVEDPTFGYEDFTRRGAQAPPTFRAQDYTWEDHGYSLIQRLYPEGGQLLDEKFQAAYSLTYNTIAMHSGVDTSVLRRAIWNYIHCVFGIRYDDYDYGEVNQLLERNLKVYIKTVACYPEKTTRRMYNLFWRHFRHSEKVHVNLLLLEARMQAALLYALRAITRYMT
Kind of assay: MIDAS protein-metabolite interaction screen. The assay is classed as binding. The conditions noted are these: significant PMI Q < 0.01. In a few lines: as §1

Where [5] appears, read: dimethylated fatty acid analogs.

The IC50 is the point on the concentration scale where inhibition reaches its midpoint.

Where only a bound is given, the exact number is not on record here.

GAPDH, sequence (P04406 whole entry): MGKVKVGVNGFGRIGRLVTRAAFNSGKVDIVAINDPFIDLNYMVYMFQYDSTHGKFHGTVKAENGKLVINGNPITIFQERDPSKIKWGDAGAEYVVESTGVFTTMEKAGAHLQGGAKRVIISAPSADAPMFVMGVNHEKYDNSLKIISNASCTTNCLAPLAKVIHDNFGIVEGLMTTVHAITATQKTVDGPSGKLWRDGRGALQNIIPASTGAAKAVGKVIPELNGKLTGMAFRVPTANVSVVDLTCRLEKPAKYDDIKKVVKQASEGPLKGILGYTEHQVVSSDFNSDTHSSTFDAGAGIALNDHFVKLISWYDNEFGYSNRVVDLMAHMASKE
PGAM1, sequence (P18669 whole entry): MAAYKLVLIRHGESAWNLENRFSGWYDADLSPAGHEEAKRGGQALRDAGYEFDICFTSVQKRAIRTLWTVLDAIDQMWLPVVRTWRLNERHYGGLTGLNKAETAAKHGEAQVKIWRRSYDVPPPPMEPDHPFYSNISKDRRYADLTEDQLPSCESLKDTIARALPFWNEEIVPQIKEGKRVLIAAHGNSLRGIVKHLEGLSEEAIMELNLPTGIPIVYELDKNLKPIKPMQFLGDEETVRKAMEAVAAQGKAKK
ENO1, sequence (P06733 whole entry, canonical isoform): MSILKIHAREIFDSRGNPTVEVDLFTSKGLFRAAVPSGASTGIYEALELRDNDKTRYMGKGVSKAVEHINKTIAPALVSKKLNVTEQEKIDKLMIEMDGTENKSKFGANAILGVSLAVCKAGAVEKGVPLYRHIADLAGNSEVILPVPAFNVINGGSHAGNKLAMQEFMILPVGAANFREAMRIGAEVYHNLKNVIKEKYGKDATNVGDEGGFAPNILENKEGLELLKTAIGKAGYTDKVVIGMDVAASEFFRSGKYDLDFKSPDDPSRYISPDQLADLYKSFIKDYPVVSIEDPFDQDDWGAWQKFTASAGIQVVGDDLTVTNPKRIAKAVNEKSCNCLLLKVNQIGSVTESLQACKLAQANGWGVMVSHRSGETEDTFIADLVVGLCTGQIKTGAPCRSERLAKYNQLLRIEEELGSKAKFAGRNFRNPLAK
LDHB, sequence (P07195 whole entry): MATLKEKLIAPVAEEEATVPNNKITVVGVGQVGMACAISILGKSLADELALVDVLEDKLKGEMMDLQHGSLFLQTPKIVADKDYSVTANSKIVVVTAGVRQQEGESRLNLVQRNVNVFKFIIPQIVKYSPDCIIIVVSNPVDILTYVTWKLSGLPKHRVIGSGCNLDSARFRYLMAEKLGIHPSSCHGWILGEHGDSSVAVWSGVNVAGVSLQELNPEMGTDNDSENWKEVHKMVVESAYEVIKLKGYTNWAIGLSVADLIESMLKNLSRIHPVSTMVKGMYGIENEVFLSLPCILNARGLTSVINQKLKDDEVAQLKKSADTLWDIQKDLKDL
ENO2, sequence (P09104 whole entry): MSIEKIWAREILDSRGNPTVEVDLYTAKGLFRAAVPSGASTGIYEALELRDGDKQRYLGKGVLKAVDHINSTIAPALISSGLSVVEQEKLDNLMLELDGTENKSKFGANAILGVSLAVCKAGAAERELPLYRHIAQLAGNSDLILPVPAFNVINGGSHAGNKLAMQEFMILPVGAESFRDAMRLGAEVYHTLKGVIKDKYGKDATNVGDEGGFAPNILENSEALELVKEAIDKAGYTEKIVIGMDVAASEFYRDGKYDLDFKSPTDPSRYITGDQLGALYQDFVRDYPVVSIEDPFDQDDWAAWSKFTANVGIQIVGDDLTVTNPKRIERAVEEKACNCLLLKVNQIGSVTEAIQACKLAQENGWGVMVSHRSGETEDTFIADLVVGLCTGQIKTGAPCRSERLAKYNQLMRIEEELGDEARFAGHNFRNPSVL

On to `O=C(O)C(COP(=O)(O)O)OP(=O)(O)O` (stereo not shown) [2,3-BPG, 2,3-bisphosphoglycerate], for which the MIDAS protein-metabolite interaction entry at GAPDH, on PGAM2 and on PGAM1 was “interacted” throughout.

In the case of `O=C(O)[C@@H](CO)OP(=O)(O)O` [2PG, 2-phosphoglycerate], the results for the Kd on ENO2 (read-out: apparent dissociation constant (KD app)) and at ENO1 (read-out: apparent dissociation constant (Kd app)) were 289 µM and 298 µM, respectively. As to `O=C(O)[C@H](O)COP(=O)(O)O` [3PG, 3-phosphoglycerate], the MIDAS protein-metabolite interaction result at PGAM2 and on PGAM1 was “interacted” throughout. Consider `CCCCCCCCCCCC(=O)SCCNC(=O)CCNC(=O)[C@H](O)C(C)(C)COP(=O)(O)OP(=O)(O)OC[C@H]1O[C@@H](n2cnc3c(N)ncnc32)[C@H](O)[C@@H]1OP(=O)(O)O` [C12:0-CoA, lauroyl-CoA], for which the IC50 at LDHA [1] was above 100 µM. Still for that read-out and setting: as for `CCCCCCCC/C=C\CCCCCCCC(=O)SCCNC(=O)CCNC(=O)[C@H](O)C(C)(C)COP(=O)(O)OP(=O)(O)OC[C@H]1O[C@@H](n2cnc3c(N)ncnc32)[C@H](O)[C@@H]1OP(=O)(O)O` [C18:1-CoA, oleoyl-CoA], the figure is around 1 µM; as for `CCCCCCCCCCCCCCCCCCCC(=O)SCCNC(=O)CCNC(=O)[C@H](O)C(C)(C)COP(=O)(O)OP(=O)(O)OC[C@H]1O[C@@H](n2cnc3c(N)ncnc32)[C@H](O)[C@@H]1OP(=O)(O)O` [C20:0-CoA, arachidoyl-CoA], around 1 µM. Consider `CC(C)(COP(=O)(O)OP(=O)(O)OC[C@H]1O[C@@H](n2cnc3c(N)ncnc32)[C@H](O)[C@@H]1OP(=O)(O)O)[C@@H](O)C(=O)NCCC(=O)NCCS` [CoA, coenzyme A], for which the “inhibition of LDHA enzyme activity” value against LDHA [1] is on record as “Neither”. On the same count and under the same terms, then `CCCCCCCCCCCCCCC(C)(C)C(=O)SCCNC(=O)CCNC(=O)C(O)C(C)(C)COP(=O)(O)OP(=O)(O)OCC1OC(n2cnc3c(N)ncnc32)C(O)C1OP(=O)(O)O` (stereo not shown) [DiMePal-CoA, reference compound], with “inhibited”.

Regarding `CCCCCCCCCCCCCCCCC(C)(C)C(=O)O` [DiMeSte, 2,2-dimethyl-stearate, reference compound], in the assay with H9c2 rat cardiomyoblasts [2] (setting [5]), the 13C-glucose tracing entry is “inhibited”. In the assay on H9c2 rat cardiomyoblasts [3] (setting [5]), the 13C-lactate tracing entry is “inhibited”. Take `CC(O)(CC(=O)O)CC(=O)SCCNC(=O)CCNC(=O)[C@H](O)C(C)(C)COP(=O)(O)OP(=O)(O)OC[C@H]1O[C@@H](n2cnc3c(N)ncnc32)[C@H](O)[C@@H]1OP(=O)(O)O` (stereo partly shown) [HMG-CoA, 3-hydroxy-3-methylglutaryl-CoA]: the MIDAS protein-metabolite interaction result on GAPDH is “interacted”. As for `NC(=O)c1ccc[n+]([C@@H]2O[C@H](COP(=O)([O-])OP(=O)(O)OC[C@H]3O[C@@H](n4cnc5c(N)ncnc54)[C@H](O)[C@@H]3O)[C@@H](O)[C@H]2O)c1` [NAD, nicotinamide adenine dinucleotide], the MIDAS protein-metabolite interaction entry on LDHB is on record as “interactions”; at GAPDH it was “interacted”; on LDHA [4], “interactions”.

`NC(=O)C1=CN([C@@H]2O[C@H](COP(=O)(O)OP(=O)(O)OC[C@H]3O[C@@H](n4cnc5c(N)ncnc54)[C@H](O)[C@@H]3O)[C@@H](O)[C@H]2O)C=CC1` [NADH]: the MIDAS protein-metabolite interaction entry on LDHB and at LDHA [4] was “interactions” in each case.

In the case of `C=C(OP(=O)(O)O)C(=O)O` [PEP, phosphoenolpyruvate], the MIDAS protein-metabolite interaction result at PGAM2 and at PGAM1 was “interacted” in each case. `CCCCCC(=O)OCC(COP(=O)(O)OC1C(O)C(O)C(OP(=O)(O)O)C(OP(=O)(O)O)C1O)OC(=O)CCCCC` (stereo not shown) [PIP2, phosphatidylinositol-4,5-bisphosphate C-6]: on PGAM2, the MIDAS protein-metabolite interaction result is “interacted”. Consider `CCCCCC(=O)OCC(COP(=O)(O)OC1C(O)C(OP(=O)(O)O)C(OP(=O)(O)O)C(OP(=O)(O)O)C1O)OC(=O)CCCCC` (stereo not shown) [PIP3, phosphatidylinositol-3,4,5-trisphosphate C-6], for which, at PGAM2, the MIDAS protein-metabolite interaction entry is reported as “interacted”.

Consider `CCCCCCCCCCCCCCCC(=O)O` [Palmitate, palmitate], for which the “labeling of lactate from 13C-glucose” value in the assay on H9c2 rat cardiomyoblasts [2] (Ldhb−/− H9c2 cells) and with H9c2 rat cardiomyoblasts [2] (WT H9c2 cells) was “decreased” each time. The “pyruvate labeling from 13C-lactate” value with H9c2 rat cardiomyoblasts [3] (Ldha−/− H9c2 cells) and in the assay on H9c2 rat cardiomyoblasts [3] (Ldha−/−Ldhb−/− H9c2 cells) was “unaffected” in each case. In addition, the “generation of m+3 pyruvate from 13C-lactate” value in the assay with H9c2 rat cardiomyoblasts [3] (Ldhb−/− H9c2 cells) and in the assay on H9c2 rat cardiomyoblasts [3] (WT H9c2 cells) was “blunted” each time. Regarding `Nc1ncnc2c1ncn2[C@@H]1O[C@@H]2COP(=O)(O)O[C@H]2[C@H]1O` [cAMP, cyclic adenosine monophosphate], the MIDAS protein-metabolite interaction result at GAPDH was “interacted”. For the compound `CN(CC(=O)O)C(=N)NP(=O)(O)O` [creatine-phosphate], at GAPDH, the MIDAS protein-metabolite interaction result is listed as “interacted”.

On to `Cc1cc2nc3c(=O)[nH]c(=O)nc-3n(C[C@H](O)[C@H](O)[C@H](O)COP(=O)(O)OP(=O)(O)OC[C@H]3O[C@@H](n4cnc5c(N)ncnc54)[C@H](O)[C@@H]3O)c2cc1C` [flavin adenine dinucleotide], for which the MIDAS protein-metabolite interaction entry at LDHB and at LDHA [4] was “interactions” in each case.

With `O=P(O)(O)O[C@@H]1[C@H](O)[C@H](O)[C@@H](OP(=O)(O)O)[C@H](OP(=O)(O)O)[C@H]1O` [inositol-1,4,5-trisphosphate], the MIDAS protein-metabolite interaction result on GAPDH and at PGAM1 was “interacted” each time.

Consider `CC[C@H](C)[C@H](N)C(=O)O` [isoleucine], for which the MIDAS protein-metabolite interaction entry at Sestrin2 is recorded as “most enriched interactors”. Still for that read-out and setting: as for `CC(C)C[C@H](N)C(=O)O` [leucine], the entry is “most enriched interactors”. On to `CC(C)(CO[P@@](=O)(O)O[P@@](=O)(O)OC[C@H]1O[C@@H](n2cnc3c(N)ncnc32)[C@H](O)[C@@H]1OP(=O)(O)O)[C@@H](O)C(=O)NCCC(=O)NCCSC(=O)CC(=O)O` [malonyl-coenzyme A], for which, at GAPDH, the MIDAS protein-metabolite interaction entry is given as “interacted”. For `CSCC[C@H](N)C(=O)O` [methionine], at Sestrin2, the MIDAS protein-metabolite interaction result was “most enriched interactors”. Consider `NC(=O)c1ccc[n+]([C@@H]2O[C@H](COP(=O)([O-])O)[C@@H](O)[C@H]2O)c1` [nicotinamide mononucleotide], for which the MIDAS protein-metabolite interaction result at LDHB and on LDHA [4] was “interactions” in each case. For the compound `O=C(O)CC(=O)C(=O)O` [oxaloacetate], the MIDAS protein-metabolite interaction entry on LDHB and on LDHA [4] was “interactions” each time. With `N[C@@H](Cc1ccc(OP(=O)(O)O)cc1)C(=O)O` [phosphotyrosine], the “thermal stabilization of protein upon ligand binding” value (shortened to “thermal stabilization”) on ENO2 and at ENO1 was “not” in each case.

As to `N[C@@H](CO)C(=O)O` [serine], the “thermal stabilization” value on ENO2 and at ENO1 was “not” in each case. Turning to `CCC/C=C/C/C=C/C=C/C=N/NN=O` [triacsin C, reference compound], the “effect on palmitate-mediated inhibition of lactate labeling” value with H9c2 rat cardiomyoblasts [2] (13C-glucose tracing in presence of palmitate) is listed as “prevented”. Also, in the assay on H9c2 rat cardiomyoblasts [3] (13C-lactate tracing in presence of palmitate), the “effect on palmitate-mediated inhibition of pyruvate labeling” value is “prevented”. As to phosphate, the “thermal stabilization” value at ENO2 and at ENO1 was “not” throughout.
